Data reported in ChEMBL document CHEMBL2010749, “Cytotoxic phloroglucinols from the leaves of Myrtus communis” (J Nat Prod, 2012).
≈ marks a conversion by molar mass, not a printed value.

How the values were obtained:
MT4 = assay: Cytotoxicity against human MT4 cells after 96 hrs; format: functional, cell-based; settings: MT4, 96 h
Staphylococcus aureus = assay: Antibacterial activity against Staphylococcus aureus ATCC 25923 after 20 hrs by doubling dilution method; format: functional; settings: ATCC 25923, 20 h
How it was run: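 Broth doubling-dilution in 96-well format: overnight nutrient-broth cultures (37 °C) adjusted to about 10^5 cells/mL; compound stocks in EtOH diluted 2-fold across wells in culture suspension. After 20 h at 37 °C in moist atmosphere, thiazolyl blue tetrazolium added, 4 h further incubation; living bacteria seen as violet turbid wells; MIC read as lowest inhibitory concentration.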

[1] = Selectivity ratio of IC50 for human CRL7065 to MIC for Staphylococcus aureus ATCC 25923; format: functional
HepG2 = assay: Cytotoxicity against human HepG2 cells after 96 hrs; format: functional, cell-based; settings: HepG2, 96 h
DU-145 = assay: Cytotoxicity against human DU145 cells after 96 hrs; format: functional, cell-based; settings: DU-145, 96 h

| MIC (Staphylococcus aureus) | Structure (SMILES) | IC50 (MT4) | Ratio [1] | IC50 (HepG2) | IC50 (DU-145) |
| --- | --- | --- | --- | --- | --- |
| 0.38 µM (≈ 0.248 µg/mL) | CC(C)C(=O)c1c(O)c([C@H](C2=C(O)C(C)(C)C(=O)C(C)(C)C2=O)C(C)C)c2c3c1OC(C)(C)C[C@H]3[C@H]1C(C)(C)C(=O)C(C)(C)[C@@]1(O)O2 (relative stereo) | 2.1 µM | 35 | 4 µM | 3000 nM |
| > 560 µM | C=C1CC[C@]2(C)OC3=C(C(=O)C(C)(C)C(=O)C3(C)C)[C@@H](C(C)C)[C@@H]2[C@H]1C1CCCC1(C)C (relative stereo) | > 100 µM |  |  |  |
| > 560 µM | CC(C)[C@@H]1C[C@@]2(CC[C@]3(C(C)C)C[C@H]23)OC2=C1C(=O)C(C)(C)C(=O)C2(C)C (relative stereo) | 41.4 µM |  |  |  |
|  | CC[C@@]1(O)C(=O)OCc2c1cc1n(c2=O)Cc2cc3ccccc3nc2-1 [CAMPTOTHECIN] |  |  | 0.02 µM | 15 nM |
| 4 µM (≈ 1.29 µg/mL) | O=C(N[C@H](CO)[C@H](O)c1ccc([N+](=O)[O-])cc1)C(Cl)Cl [CHLORAMPHENICOL] |  |  |  |  |
|  | COc1cc([C@@H]2c3cc4c(cc3[C@@H](O[C@@H]3O[C@@H]5CO[C@@H](C)O[C@H]5[C@H](O)[C@H]3O)[C@H]3COC(=O)[C@H]23)OCO4)cc(OC)c1O [ETOPOSIDE] | 0.09 µM |  | 4 µM | 3000 nM |
| 2.2 µM (≈ 1.47 µg/mL) | CC(C)C(=O)c1c(O)c([C@H](C2=C(O)C(C)(C)C(=O)C(C)(C)C2=O)C(C)C)c(O)c([C@H](C2=C(O)C(C)(C)C(=O)C(C)(C)C2=O)C(C)C)c1O [MYRTUCOMMULONE A] | 4.7 µM |  | 6 µM | 5000 nM |
